Results taken from ChEMBL document CHEMBL1121601, “Synthesis and anxiolytic activity of a series of pyrazino[1,2-a][1,4]benzodiazepine derivatives” (J Med Chem, 1980).
Calls of active or inactive are those of the source. The calls are words filed in the database; no cut-off is given here.

Tests used:
[1] = Compound was evaluated for in vitro inhibition of histamine activated adenylate cyclase in guinea pig cerebral cortex; assay type: functional, tissue-based, Cavia porcellus
Summary of the method: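 Cell-free vesicle preparation from guinea pig cerebral cortex, preincubated with [³H]adenine to label the endogenous ATP pool as [³H]ATP. Test agents were then assessed for blocking histamine activation of adenylate cyclase.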

[2] = molecular target: GABA-A receptor; anion channel; test: Displacement of [3H]diazepam from GABA-A receptor in rat synaptosomal membranes; assay type: cell membranes, Membrane
Summary of the method: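 Test agents over a wide concentration range, triplicate tubes per concentration. […] IC50 for inhibition of specific binding read graphically.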

[3] = tested on: Rattus norvegicus; test: Ability to reduce the incidence of metrazole-induced seizures in rats (administered perorally or at standard dose of 30 mg/kg ); Inactive; assay type: functional, organism-based; design: dose 30 mg/kg
[4] = molecular target: Tyrosine 3-monooxygenase (Rattus norvegicus) (UniProt P04177); test: Compound was tested to block the inhibition of tyrosine hydroxylase by apomorphine at 1 uM
Summary of the method: (§1)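 Tyrosine hydroxylase in synaptosomes, run essentially per Bronaugh and co-workers. Percent prevention of apomorphine inhibition = (% control activity with compound + Apo − % control with Apo)/(% control with compound alone − % control with Apo) × 100.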

[5] = species on record: Rattus norvegicus; test: Ability to inhibit the uptake of norepinephrine (NE) by crude synaptosomes from rat whole brain; assay type: functional
Summary of the method: (§2)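 Crude synaptosomes from rat whole brain, per Thornberg and Moore with minor changes. Incubated 5 or 15 min with L-[3H]norepinephrine (20 or 21.2 nM unless otherwise specified) or [3H]serotonin (9.2-14 nM unless otherwise specified). Test agents dissolved in ethanol; final ethanol 1% (v/v).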

[6] = species on record: Rattus norvegicus; test: Ability to inhibit the uptake of serotonin (5-HT) by crude synaptosomes from rat whole brain; assay type: functional; summary of the method: as §2
[7] = molecular target: Tyrosine 3-monooxygenase (Rattus norvegicus) (UniProt P04177); test: Compound was tested to block the inhibition of tyrosine hydroxylase by apomorphine at 10 uM; summary of the method: as §1

Sequence of Tyrosine 3-monooxygenase (Rattus norvegicus) (P04177 whole entry): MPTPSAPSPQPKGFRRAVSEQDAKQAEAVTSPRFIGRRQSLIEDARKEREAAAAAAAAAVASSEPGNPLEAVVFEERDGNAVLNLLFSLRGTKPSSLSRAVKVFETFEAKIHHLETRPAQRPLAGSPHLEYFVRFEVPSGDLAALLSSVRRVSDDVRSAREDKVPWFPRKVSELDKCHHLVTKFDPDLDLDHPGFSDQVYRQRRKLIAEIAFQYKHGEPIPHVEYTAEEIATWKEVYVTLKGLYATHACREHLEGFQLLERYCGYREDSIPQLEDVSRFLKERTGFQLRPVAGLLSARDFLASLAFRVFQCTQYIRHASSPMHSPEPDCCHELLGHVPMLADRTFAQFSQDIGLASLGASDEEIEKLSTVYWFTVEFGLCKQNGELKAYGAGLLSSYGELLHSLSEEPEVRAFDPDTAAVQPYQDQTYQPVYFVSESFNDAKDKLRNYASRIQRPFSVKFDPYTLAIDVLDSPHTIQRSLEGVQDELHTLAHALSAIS

| Compound | IC50 [1] [µM] | IC50 [2] [µM] | ED50 [3] | inhibition [4] [%] | IC50 [5] [µM] | IC50 [6] [µM] | inhibition [7] [%] |
| --- | --- | --- | --- | --- | --- | --- | --- |
| CN1CCN2c3ccc(Cl)cc3C(Cc3ccccc3)=NCC2C1 (stereo not drawn) | > 50 | > 100 | inactive |  |  |  |  |
| CN1C(=O)CN=C(c2ccccc2)c2cc(Cl)ccc21 |  |  |  | 23 |  |  |  |
| CN(C)CCCN1c2ccccc2CCc2ccc(Cl)cc21 [CLOMIPRAMINE] | 4.4 |  |  |  | 9.5 | 0.75 |  |
| CN1CCN2c3ccc(Cl)cc3C(c3ccccc3Cl)=NCC2C1 (stereo not drawn) | 30 | 0.8 |  |  | 30 | 45 |  |
| CN1CCN2c3ccc(Cl)cc3C(c3ccc(Cl)cc3)=NCC2C1 (stereo not drawn) | > 50 | > 100 | inactive |  |  |  | 10 |
| CN1CCN2c3ccc(Cl)c(-c4ccccc4)c3CNCC2C1 (stereo not drawn) | > 50 | > 100 | inactive |  |  |  |  |
| CC(=O)N1Cc2c(ccc(Cl)c2-c2ccccc2)N2CCN(C)CC2C1 (stereo not drawn) |  | > 100 | inactive |  |  |  |  |
| CN1CCN2c3ccccc3Cc3ccccc3C2C1 (stereo not drawn) [MIANSERIN] | 0.19 |  |  |  | 36 | 35 |  |
| CC1=NCC2CN(C)CCN2c2ccc(Cl)cc21 (stereo not drawn) | 5 | > 100 | inactive |  |  |  |  |
| CN1CCN2c3ccc(Cl)cc3C(c3ccccc3)=NCC2C1 (stereo not drawn) | 9 | 9 | inactive |  |  |  |  |
| O=C(CCCN1CCC(O)(c2ccc(Cl)cc2)CC1)c1ccc(F)cc1 |  |  |  | 28 |  |  |  |
| CNCCCN1c2ccccc2CCc2ccccc21 [DESIPRAMINE] | 10.5 |  |  |  | 0.08 | 6.5 |  |
